Measurements: ChEMBL document CHEMBL1140649, “Design, synthesis, and preliminary biological evaluation of a novel triazole analogue of ceramide” (Bioorg Med Chem Lett, 2007)
pEC50: −log10 of the molar value. Calls of active or inactive are those of the source. The calls are words filed in the database; no cut-off is given here.

Assays:
Assay type in all cases: functional, cell-based
Settings in all cases: Homo sapiens
NCI-H358 = assay: Cytotoxicity against NCI-H358 cells assessed as cell survival by SRB assay
HCT-116 = assay: Cytotoxicity against HCT116 cells assessed as cell survival by SRB assay
K562 [1] = assay: Cytotoxicity against K562 cells assessed as cell survival by MTT assay
Summary of the method: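 Suspension leukemia cells seeded, 24 h, then 48 h treatment with compounds diluted from ethanol stock into medium. MTT added (final 500 µg/ml), 3 h at 37 °C. Medium removed, formazan dissolved in DMSO, absorbance at 570 nm. Survival relative to solvent-treated controls; EC50 (concentration giving 50% survival) by non-linear regression; minimum of three experiments.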

K562 [2] = assay: Induction of apoptosis in K562 cells assessed as DNA fragmentation after 18 hrs by agarose gel electrophoresis
Summary of the method: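 Cells in 100-mm dishes exposed to various concentrations for 18 h. Lysed in 50 mM Tris-HCl pH 7.5, 20 mM EDTA, 1% NP-40 for 5 min at 4 °C. SDS added (final 1%) for 1 h at 56 °C, then proteinase K (final 2.5 µg/µl) for 2 h at 37 °C. DNA precipitated with ammonium acetate (final 5 M) and ethanol. 5 µg run on 2% agarose gel.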

In the case of `CCCCCCCCCCCCCC[C@@H](O)[C@@H](O)[C@H](CO)n1cc(CCCCCC)nn1`, the pEC50 (NCI-H358) was 4.86, the pEC50 (HCT-116) was 4.92 and the pEC50 (K562 [1]) was 4.90.

`CCCCCCCCCCCCCC[C@@H](O)[C@@H](O)[C@H](CO)n1cc(CCC)nn1` gave a pEC50 (NCI-H358) of 4.88, a pEC50 (HCT-116) of 4.86 and a pEC50 (K562 [1]) of 4.83.

With `CCCCCCCCCCCCCCCCCCCCCCCCc1cn([C@@H](CO)[C@H](O)[C@H](O)CCCCCCCCCCCCCC)nn1` the pEC50 (NCI-H358) was < 4.30, the pEC50 (HCT-116) was < 4.30 and the pEC50 (K562 [1]) was < 4.30.

`CCCCCCCCCCCCCC[C@@H](O)[C@@H](O)[C@H](CO)n1cc(CCCC)nn1` gave a pEC50 (NCI-H358) of 4.89, a pEC50 (HCT-116) of 4.89 and a pEC50 (K562 [1]) of 4.84. The Activity (K562 [2]) was “Active”.

`CCCCCCCCCCCCC/C=C/[C@@H](O)[C@H](CO)n1cc(CCCCCCCCCCCCCCCCCCCCCCCC)nn1` was tested, and the pEC50 (NCI-H358) was < 4.30, the pEC50 (HCT-116) was < 4.30 and the pEC50 (K562 [1]) was < 4.30.

For `CCCCCCCCCCCCC/C=C/[C@@H](O)[C@H](CO)n1cc(CCCCCCCCCCCCC)nn1`, the pEC50 (NCI-H358) was < 4.30, the pEC50 (HCT-116) was < 4.30 and the pEC50 (K562 [1]) was < 4.30.

In the case of `CCCCCCCCCCCCC/C=C/[C@@H](O)[C@H](CO)n1cc(CCCC)nn1`, the pEC50 (NCI-H358) was 4.87, the pEC50 (HCT-116) was 4.89 and the pEC50 (K562 [1]) was 4.91. The Activity (K562 [2]) was “Active”.

For `CCCCCCCCCCCCC/C=C/[C@@H](O)[C@H](CO)n1cc(CCCCCC)nn1`, the pEC50 (NCI-H358) was 4.89, the pEC50 (HCT-116) was 4.90 and the pEC50 (K562 [1]) was 5.09.

`CCCCCCCCCCCCC/C=C/[C@@H](O)[C@H](CO)n1cc(CCC)nn1` showed a pEC50 (NCI-H358) of 4.80, a pEC50 (HCT-116) of 4.80 and a pEC50 (K562 [1]) of 4.89.

`CCCCCCCCCCCCC/C=C/[C@@H](O)[C@H](CO)NC(C)=O` was tested, and the pEC50 (NCI-H358) was 4.71, the pEC50 (HCT-116) was 4.61 and the pEC50 (K562 [1]) was 4.45.

With `CCCCCCCCCCCCCC[C@@H](O)[C@@H](O)[C@H](CO)n1cc(CCCCCCCCCCCCC)nn1` the pEC50 (NCI-H358) was < 4.30, the pEC50 (HCT-116) was < 4.30 and the pEC50 (K562 [1]) was < 4.30.
